We go through nine compounds from ChEMBL document CHEMBL2016434, “Exploiting the P-1 pocket of BRCT domains toward a structure guided inhibitor design” (ACS Med Chem Lett, 2011).

Assay [1] deals with T1, Breast cancer type 1 susceptibility protein (Homo sapiens, UniProt P38398). Briefly: Inhibition of BRCT domain of His-tagged BRCA1 after 1 min by competitive fluorescence polarization assay.
Target sequence in this assay (P38398 whole entry, the tested form may be a part): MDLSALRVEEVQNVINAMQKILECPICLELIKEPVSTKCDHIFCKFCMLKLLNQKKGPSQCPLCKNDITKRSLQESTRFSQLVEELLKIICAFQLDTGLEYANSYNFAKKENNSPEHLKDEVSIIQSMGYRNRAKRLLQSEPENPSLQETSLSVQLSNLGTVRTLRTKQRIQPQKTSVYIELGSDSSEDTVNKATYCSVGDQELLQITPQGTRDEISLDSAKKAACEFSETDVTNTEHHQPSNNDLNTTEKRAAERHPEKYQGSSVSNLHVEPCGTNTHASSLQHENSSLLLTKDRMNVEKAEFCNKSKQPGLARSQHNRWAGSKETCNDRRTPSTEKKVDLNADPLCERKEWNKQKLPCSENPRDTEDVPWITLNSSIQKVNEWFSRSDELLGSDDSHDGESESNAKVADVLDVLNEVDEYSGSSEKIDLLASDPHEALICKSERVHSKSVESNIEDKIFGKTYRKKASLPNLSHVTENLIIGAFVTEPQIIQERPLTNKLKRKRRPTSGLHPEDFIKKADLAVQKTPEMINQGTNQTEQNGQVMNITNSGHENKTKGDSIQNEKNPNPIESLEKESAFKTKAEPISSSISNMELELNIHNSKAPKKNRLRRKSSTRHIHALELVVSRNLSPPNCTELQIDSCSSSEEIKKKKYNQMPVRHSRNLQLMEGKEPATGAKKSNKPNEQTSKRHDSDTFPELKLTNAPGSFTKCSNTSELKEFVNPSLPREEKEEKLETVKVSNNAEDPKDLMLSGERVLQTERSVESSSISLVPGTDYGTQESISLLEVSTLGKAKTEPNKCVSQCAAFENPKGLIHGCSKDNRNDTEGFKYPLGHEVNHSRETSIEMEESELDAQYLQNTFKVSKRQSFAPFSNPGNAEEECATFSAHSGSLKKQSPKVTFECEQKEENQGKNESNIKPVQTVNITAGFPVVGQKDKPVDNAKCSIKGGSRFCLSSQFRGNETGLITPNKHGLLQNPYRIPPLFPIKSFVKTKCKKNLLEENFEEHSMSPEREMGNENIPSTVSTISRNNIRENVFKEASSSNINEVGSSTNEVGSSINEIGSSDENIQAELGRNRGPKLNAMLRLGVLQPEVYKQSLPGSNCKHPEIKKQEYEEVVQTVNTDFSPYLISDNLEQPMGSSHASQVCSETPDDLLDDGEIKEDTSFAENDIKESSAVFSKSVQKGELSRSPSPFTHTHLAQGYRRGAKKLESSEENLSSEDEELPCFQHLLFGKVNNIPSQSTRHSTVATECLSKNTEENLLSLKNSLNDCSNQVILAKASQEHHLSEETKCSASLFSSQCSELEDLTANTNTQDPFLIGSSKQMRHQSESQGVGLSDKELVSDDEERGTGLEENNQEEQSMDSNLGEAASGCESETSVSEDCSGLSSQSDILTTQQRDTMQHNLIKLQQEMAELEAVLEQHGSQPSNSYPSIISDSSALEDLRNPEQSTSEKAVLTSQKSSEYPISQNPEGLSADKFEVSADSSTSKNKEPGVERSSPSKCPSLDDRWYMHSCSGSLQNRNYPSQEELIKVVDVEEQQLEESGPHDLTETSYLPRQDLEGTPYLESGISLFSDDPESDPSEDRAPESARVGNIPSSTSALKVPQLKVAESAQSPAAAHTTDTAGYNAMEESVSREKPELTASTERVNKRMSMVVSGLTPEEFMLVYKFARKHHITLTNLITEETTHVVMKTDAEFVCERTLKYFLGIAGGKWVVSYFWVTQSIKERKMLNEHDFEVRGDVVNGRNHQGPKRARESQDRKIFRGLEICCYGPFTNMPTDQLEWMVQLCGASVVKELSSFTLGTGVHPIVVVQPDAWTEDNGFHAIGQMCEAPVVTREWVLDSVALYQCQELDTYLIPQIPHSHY
Assay [2] deals with T1, Breast cancer type 1 susceptibility protein. Kind of assay: Displacement of phospho-BACH1 protein from BRCT domain of BRCA1 at 0.5 to 5000 uM by PAGE analysis. Summed up: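 Phospho-BACH1 peptide immobilized on streptavidin–agarose beads was incubated with BRCT-BRCA1 together with the competing peptide mimics. Beads were then isolated and the bound protein resolved by polyacrylamide gel electrophoresis, followed by phosphor-screen exposure. Relative band intensities were quantified, and pulldown IC50 values were obtained by curve fitting.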
Target sequence in this assay (P38398 whole entry, looked up, the tested form may be a part): as the sequence (P38398 whole entry, the tested form may be a part) above

pKi: −log10 of the molar value. Activity calls are given as the source filed them. The calls are words filed in the database; no cut-off is given here. Non-standard residues stand in square brackets, D forms with d. Residues, ends and D or L forms follow the SMILES beside them. *: point of attachment. Benzoyl(3-Ph) = O=C(c1cccc(-c2ccccc2)c1)*; 2Nal = N[C@@H](Cc1ccc2ccccc2c1)C(=O)O; d2Nal = N[C@H](Cc1ccc2ccccc2c1)C(=O)O; Pentanoyl(5-Ph) = O=C(CCCCc1ccccc1)*; Butanoyl(4-Ph) = O=C(CCCc1ccccc1)*; Hydrocinnamoyl = O=C(CCc1ccccc1)*; pS = N[C@@H](COP(=O)(O)O)C(=O)O; X1 = O=C(C/C=C/c1ccccc1)*

In assay [1], `CC(C)[C@H](NC(=O)[C@@H]1CCCN1C(=O)[C@H](COP(=O)(O)O)NC(=O)CCCCc1ccccc1)C(=O)N[C@@H](Cc1ccccc1)C(=O)O` ({Pentanoyl(5-Ph)}-[pS]PVF-OH) had a pKi of 4.92.

Regarding `CC(C)[C@H](NC(=O)[C@@H]1CCCN1C(=O)[C@H](COP(=O)(O)O)NC(=O)CCc1ccccc1)C(=O)N[C@@H](Cc1ccccc1)C(=O)O` (Hydrocinnamoyl-[pS]PVF-OH), the pKi in assay [1] was 7.00.

The compound `CC(=O)N[C@H](Cc1ccc2ccccc2c1)C(=O)N[C@@H](COP(=O)(O)O)C(=O)N1CCC[C@H]1C(=O)N[C@H](C(=O)N[C@@H](Cc1ccccc1)C(N)=O)[C@@H](C)O` (Ac-[d2Nal][pS]PTF-NH2) had a pKi in assay [1] of 4.71.

In the case of `CC(C)[C@H](NC(=O)[C@@H]1CCCN1C(=O)[C@H](COP(=O)(O)O)NC(=O)c1cccc(-c2ccccc2)c1)C(=O)N[C@@H](Cc1ccccc1)C(=O)O` ({Benzoyl(3-Ph)}-[pS]PVF-OH), the outcome in assay [2] was Active. Besides, in assay [1], the pKi was 7.10.

In assay [1], `CC(C)[C@H](NC(=O)[C@@H]1CCCN1C(=O)[C@H](COP(=O)(O)O)NC(=O)CCCc1ccccc1)C(=O)N[C@@H](Cc1ccccc1)C(=O)O` ({Butanoyl(4-Ph)}-[pS]PVF-OH) showed a pKi of 6.30.

`CC(=O)N[C@@H](Cc1ccc2ccccc2c1)C(=O)N[C@@H](COP(=O)(O)O)C(=O)N1CCC[C@H]1C(=O)N[C@H](C(=O)N[C@@H](Cc1ccccc1)C(N)=O)[C@@H](C)O` (Ac-[2Nal][pS]PTF-NH2) gave a pKi in assay [1] of 5.91.

Compound `CC(=O)N[C@@H](Cc1ccc2ccccc2c1)C(=O)N[C@@H](COP(=O)(O)O)C(=O)N1CCC[C@H]1C(=O)N[C@H](C(=O)N[C@@H](Cc1ccccc1)C(=O)O)C(C)C` (Ac-[2Nal][pS]PVF-OH) had a pKi in assay [1] of 6.89.

With `CC(=O)N[C@@H](Cc1ccc2ccccc2c1)C(=O)N[C@@H](COP(=O)(O)O)C(=O)N1CCC[C@H]1C(=O)N[C@H](C(=O)N[C@@H](Cc1ccccc1)C(N)=O)C(C)C` (Ac-[2Nal][pS]PVF-NH2), the negative logarithm of the Ki (pKi) in assay [1] was 6.27.

Regarding `CC(C)[C@H](NC(=O)[C@@H]1CCCN1C(=O)[C@H](COP(=O)(O)O)NC(=O)C/C=C/c1ccccc1)C(=O)N[C@@H](Cc1ccccc1)C(=O)O` (X1-[pS]PVF-OH), the outcome in assay [2] was Active. For the same compound, the pKi in assay [1] was 7.40.
